Data: ChEMBL document CHEMBL2331334, “Hybrid furoxanyl N-acylhydrazone derivatives as hits for the development of neglected diseases drug candidates” (Eur J Med Chem, 2013)
≈ marks a conversion by molar mass, not a printed value.

Legend:
[1] = Selectivity index, ratio of IC50 for mouse J774.1 cells to MIC for multidrug-resistant Mycobacterium tuberculosis clinical isolate; type: functional
Method in brief: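 Cytotoxicity: J774.1 macrophages in DMEM with 4 mM L-glutamine and 10% heat-inactivated FCS, seeded at 5 × 10^4/well, attached 48 h at 37 °C, 5% CO2. Exposed 48 h to 12.5–400.0 µM compound or vehicle. MTT at 0.1 mg/mL final for 3 h, formazan dissolved in DMSO/glycine buffer pH 10.5, A560 read. IC50 by linear regression, divided by the MIC against the same MTB strain.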

[2] = tested on: Mycobacterium tuberculosis; experiment: Antimycobacterial activity against multidrug-resistant Mycobacterium tuberculosis clinical isolate assessed as growth inhibition after 5 days by MTT assay; type: functional; details: 120 h
Method in brief: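 MTB inoculum made from 20–30-day slant growth in Tween 80/0.2% BSA, adjusted to McFarland No. 1, then diluted in 7H9GC broth (Middlebrook 7H9, glycerol, Casitone, OADC). Final inoculum about 1.2 × 10^6 CFU/mL. Compounds taken from DMSO stock to final 0.4–25 in broth, with a DMSO control. Plates run 5 days at 37 °C, then tetrazolium (MTT)–Tween 80 added for a further 24 h at 37 °C. Read-out is MIC.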

**Q.** For `NNC(=O)c1ccncc1` [ISONIAZID], which “Selectivity Index” value [1] is on record?
**A.** The value was greater than 9.

**Q.** What about the MIC [2] of the same compound?
**A.** The MIC was 45.6 µM (≈ 6.25 µg/mL).

**Q.** Which MIC [2] does the source give for `O=C(N/N=C/c1c(-c2ccccc2)no[n+]1[O-])c1ccc2c(c1)OCO2` here?
**A.** Its MIC is greater than 71 µM.

**Q.** For `Cc1c(C(=O)N/N=C/c2ccccc2O)no[n+]1[O-]`, which MIC [2] is on record?
**A.** The MIC was greater than 95.4 µM.

**Q.** Which MIC [2] does the source give for `Cc1c(C(=O)N/N=C/c2ccccn2)no[n+]1[O-]` here?
**A.** The MIC was greater than 101 µM.

**Q.** For `O=C(N/N=C/c1c(-c2ccccc2)no[n+]1[O-])c1cccnc1`, which “Selectivity Index” value [1] is on record?
**A.** The value was 10.

**Q.** And the MIC [2]?
**A.** Its MIC is 20.2 µM (≈ 6.25 µg/mL).

**Q.** With `COc1ccc(/C=N/NC(=O)c2no[n+]([O-])c2C)cc1OC` as the compound, how does the MIC [2] read?
**A.** The MIC was greater than 81.6 µM.

**Q.** With `Cc1[nH]cnc1C(=O)N/N=C/c1ccc2no[n+]([O-])c2c1` as the compound, how does the “Selectivity Index” value [1] read?
**A.** The value was 1.5.

**Q.** What about the MIC [2] of the same compound?
**A.** Its MIC is 21.9 µM (≈ 6.27 µg/mL).

**Q.** With `O=C(N/N=C/c1ccc2no[n+]([O-])c2c1)c1cnn(-c2ccccc2)c1` as the compound, how does the MIC [2] read?
**A.** The MIC was greater than 17.9 µM.

**Q.** Which MIC [2] does the source give for `O=C(N/N=C/c1c(-c2ccccc2)no[n+]1[O-])c1cnn(-c2ccccc2)c1` here?
**A.** The MIC was greater than 66.8 µM.

**Q.** With `Cc1c(C(=O)N/N=C/c2ccc([N+](=O)[O-])cc2)no[n+]1[O-]` as the compound, how does the MIC [2] read?
**A.** Its MIC is greater than 85.9 µM.

**Q.** Which MIC [2] does the source give for `Cc1c(C(=O)N/N=C/c2ccco2)no[n+]1[O-]` here?
**A.** The MIC was greater than 106 µM.

**Q.** For `Cc1c(C(=O)N/N=C/c2c(-c3ccccc3)no[n+]2[O-])no[n+]1[O-]`, which MIC [2] is on record?
**A.** The MIC was greater than 75.8 µM.

**Q.** What does the source list for `O=C(N/N=C/c1ccc2nonc2c1)c1cccnc1`?
**A.** Selectivity Index [1]: 5; MIC [2]: 46.8 µM (≈ 12.5 µg/mL)

**Q.** Which MIC [2] does the source give for `Cc1c(/C=N/NC(=O)c2ccncc2)no[n+]1[O-]` here?
**A.** Its MIC is greater than 25.4 µM.

**Q.** Which MIC [2] does the source give for `Cc1c(/C=N/NC(=O)c2no[n+]([O-])c2C)no[n+]1[O-]` here?
**A.** The MIC was greater than 93.6 µM.

**Q.** Which MIC [2] does the source give for `Cc1[nH]cnc1C(=O)N/N=C/c1c(-c2ccccc2)no[n+]1[O-]` here?
**A.** Its MIC is greater than 80.1 µM.

**Q.** Which MIC [2] does the source give for `COc1cc(/C=N/NC(=O)c2no[n+]([O-])c2C)cc(OC)c1OC` here?
**A.** The MIC was greater than 74.4 µM.

**Q.** For `Cc1c(/C=N/NC(=O)c2cccnc2)no[n+]1[O-]`, which MIC [2] is on record?
**A.** The MIC was greater than 101 µM.

**Q.** With `O=C(N/N=C/c1ccc2no[n+]([O-])c2c1)c1ccc2c(c1)OCO2` as the compound, how does the MIC [2] read?
**A.** Its MIC is greater than 76.7 µM.

**Q.** With `Cc1c(C(=O)N/N=C/c2ccc(Br)cc2)no[n+]1[O-]` as the compound, how does the MIC [2] read?
**A.** The MIC was greater than 74 µM.

**Q.** For `Cc1c(C(=O)N/N=C/c2cccc(O)c2)no[n+]1[O-]`, which MIC [2] is on record?
**A.** Its MIC is greater than 95.4 µM.

**Q.** For `Cc1c(C(=O)N/N=C/c2ccc(N(C)C)cc2)no[n+]1[O-]`, which MIC [2] is on record?
**A.** The MIC was greater than 86.5 µM.

**Q.** For `Cc1c(C(=O)N/N=C/c2ccc3no[n+]([O-])c3c2)no[n+]1[O-]`, which MIC [2] is on record?
**A.** The MIC was 82.2 µM (≈ 25 µg/mL).

**Q.** With `Cc1nc2ccccn2c1C(=O)N/N=C/c1c(-c2ccccc2)no[n+]1[O-]` as the compound, how does the “Selectivity Index” value [1] read?
**A.** Its value is 6.5.

**Q.** What about the MIC [2] of the same compound?
**A.** Its MIC is 8.6 µM (≈ 3.12 µg/mL).

**Q.** Which MIC [2] does the source give for `Cc1c(/C=N/NC(=O)c2cnn(-c3ccccc3)c2)no[n+]1[O-]` here?
**A.** Its MIC is greater than 80.1 µM.

**Q.** With `Cc1[nH]cnc1C(=O)N/N=C/c1no[n+]([O-])c1C` as the compound, how does the MIC [2] read?
**A.** The MIC was greater than 100 µM.

**Q.** What does the source list for `O=C(N/N=C/c1c(-c2ccccc2)no[n+]1[O-])c1ccncc1`?
**A.** Selectivity Index [1]: >40; MIC [2]: 10.1 µM (≈ 3.12 µg/mL)

**Q.** Which MIC [2] does the source give for `COc1cc(/C=N/NC(=O)c2no[n+]([O-])c2C)ccc1O` here?
**A.** Its MIC is greater than 85.6 µM.

**Q.** With `Cc1c(C(=O)N/N=C/c2ccc(C(F)(F)F)cc2)no[n+]1[O-]` as the compound, how does the MIC [2] read?
**A.** The MIC was greater than 79.6 µM.

**Q.** With `Cc1c(C(=O)N/N=C/c2ccc([N+](=O)[O-])s2)no[n+]1[O-]` as the compound, how does the MIC [2] read?
**A.** The MIC was 42.1 µM (≈ 12.5 µg/mL).

**Q.** Which results are given for `O=C(N/N=C/c1ccc2no[n+]([O-])c2c1)c1ccncc1`?
**A.** Selectivity Index [1]: 12; MIC [2]: 11 µM (≈ 3.12 µg/mL)

**Q.** Which MIC [2] does the source give for `CC(=O)Nc1ccc(/C=N/NC(=O)c2no[n+]([O-])c2C)cc1` here?
**A.** The MIC was greater than 82.5 µM.

**Q.** What does the source list for `Cc1nc2ccccn2c1C(=O)N/N=C/c1ccc2no[n+]([O-])c2c1`?
**A.** Selectivity Index [1]: 3.7; MIC [2]: 38.6 µM (≈ 13 µg/mL)

**Q.** Which “Selectivity Index” value [1] does the source give for `O=C(N/N=C/c1ccc2no[n+]([O-])c2c1)c1cccnc1` here?
**A.** Its value is 1.4.

**Q.** What about the MIC [2] of the same compound?
**A.** Its MIC is 22.1 µM (≈ 6.26 µg/mL).

**Q.** With `COc1ccc(/C=N/NC(=O)c2no[n+]([O-])c2C)cc1O` as the compound, how does the MIC [2] read?
**A.** The MIC was greater than 85.6 µM.

**Q.** Which MIC [2] does the source give for `Cc1nc2ccccn2c1C(=O)N/N=C/c1no[n+]([O-])c1C` here?
**A.** Its MIC is greater than 83.3 µM.

**Q.** For `Cc1c(/C=N/NC(=O)c2ccc3c(c2)OCO3)no[n+]1[O-]`, which MIC [2] is on record?
**A.** Its MIC is greater than 86.2 µM.

**Q.** With `Cc1c(C(=O)N/N=C/c2ccc(C(=O)O)cc2)no[n+]1[O-]` as the compound, how does the MIC [2] read?
**A.** Its MIC is greater than 86.2 µM.

**Q.** For `Cc1c(C(=O)N/N=C/c2ccc([N+](=O)[O-])o2)no[n+]1[O-]`, which MIC [2] is on record?
**A.** Its MIC is 44.5 µM (≈ 12.5 µg/mL).

**Q.** With `Cc1c(C(=O)N/N=C/c2ccccc2)no[n+]1[O-]` as the compound, how does the MIC [2] read?
**A.** The MIC was greater than 102 µM.

**Q.** For `Cc1c(C(=O)N/N=C/c2ccc3c(c2)OCO3)no[n+]1[O-]`, which MIC [2] is on record?
**A.** The MIC was greater than 86.2 µM.

**Q.** For `O=C(N/N=C/c1ccc2nonc2c1)c1ccncc1`, which MIC [2] is on record?
**A.** The MIC was greater than 93.6 µM.
